# The list is not random: actives were taken first. Their share in the collection is about 2%.
# SENP1 FRET inh: human SENP1 catalytic domain inhibitors, primary screen, biochemical, FRET, uHTS | Sentrin-specific protease 1 (Homo sapiens), Q9P0U3 | recombinant SENP1 catalytic domain, CyPet-SUMO1-YPet FRET cleavage | inhibition, % at 10 µM | hit rate 0.21% among 360,000 | AID 624204, 2012;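 active = inhibition at least 30% at 10 µM, raw YFP signal under a set limit, fluorescence ratio 0.5 to 1.5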;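 also: 0% = enzyme with DMSO and 100% = no enzyme wells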
# Target sequence (Q9P0U3 419-644 limits assumed): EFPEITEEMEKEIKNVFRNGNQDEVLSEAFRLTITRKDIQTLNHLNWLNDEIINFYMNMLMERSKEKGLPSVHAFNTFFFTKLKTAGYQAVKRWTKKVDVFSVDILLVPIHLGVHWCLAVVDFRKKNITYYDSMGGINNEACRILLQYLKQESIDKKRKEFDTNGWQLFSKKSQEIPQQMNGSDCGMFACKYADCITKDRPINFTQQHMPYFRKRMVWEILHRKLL
#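 Compound: 10 µM single point, 0.5% DMSO; Test system: hSENP1 catalytic domain, recombinant; Timing: 50 min reaction at room temperature; Technique: FRET, CFP and YFP emission; Control set: no-enzyme wells low, DMSO-plus-enzyme wells high control.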
# HNF4A DNA FP: change in binding of human HNF4A to DNA, primary screen, biochemical, fluorescence polarization, FITC-DNA | Hepatocyte nuclear factor 4-alpha (Homo sapiens), P41235 | 1 h | activity change, % at 10 µM | hit rate 0.3% among 360,000 | AID 1224865, 2016; in the data active = activity change above about 30%, passing the limit was not always enough
# TPT1 inhibitor: Candida albicans TPT1 enzyme inhibitors, primary screen, biochemical, fluorescence polarization; tRNA 2'-phosphotransferase TPT1 (Candida albicans SC5314); recombinant caTPT1, FP RNA substrate dephosphorylation; inhibition, % at 5 µM; hit rate 0.81% among 300,000; AID 1962, 2009;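 active = inhibition above the mean of all tested compounds plus 3 SD, set per screening campaign, cut at about 24% in these data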;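 also: plate controls were DMSO alone for no effect and ferristatin control at 100 nM for full effect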
# ATG4B inhibitor: ATG4B protease inhibitors, primary screen, biochemical, fluorescence, uHTS. Cysteine protease ATG4B (Homo sapiens), Q9Y4P1. ATG4B cleavage of LC3-PLA2, NBD-HPC fluorescence, 1 h. inhibition, % at 8.33 µM. hit rate 0.51% among 340,000; in the data active = inhibition above about 40%
# Rpn11 inh: Rpn11 (PSMD14) deubiquitinase inhibitors, primary screen, biochemical, fluorescence polarization, uHTS; 26S proteasome non-ATPase regulatory subunit 14 (Homo sapiens), O00487; human 26S proteasome, Ub4-pepOG fluorescence polarization; 20S core pre-blocked with epoxomicin; inhibition, % at 20 µM; hit rate 0.59% among 360,000; AID 588493, 2011;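 active = inhibition at 20 µM, scaled to each plate's controls, above about 33%, limit read from the data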
# Target sequence (O00487 whole entry, looked up): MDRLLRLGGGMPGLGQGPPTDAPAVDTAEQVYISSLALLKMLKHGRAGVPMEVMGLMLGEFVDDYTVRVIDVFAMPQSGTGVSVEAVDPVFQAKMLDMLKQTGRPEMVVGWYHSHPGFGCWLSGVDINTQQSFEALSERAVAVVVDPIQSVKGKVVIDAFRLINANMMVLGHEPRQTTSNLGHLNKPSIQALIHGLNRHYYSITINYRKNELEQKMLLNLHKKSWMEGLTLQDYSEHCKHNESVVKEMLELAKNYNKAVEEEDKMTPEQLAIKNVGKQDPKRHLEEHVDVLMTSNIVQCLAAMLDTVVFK
# CSN deneddyl inh: inhibitors of CSN-mediated cullin deneddylation, primary screen, biochemical, fluorescence polarization, uHTS; Purified CSN, SCF-Nedd8-OG deneddylation; hit rate 0.38% among 360,000; COP9 signalosome complex subunit 5 (Homo sapiens), Q92905; inhibition, % at 12.5 µM;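 active = pattern-corrected inhibition above about 35%, with an unprinted fluorescence ratio check between 0.5 and 1.5, limit read from the data, passing the limit was not always enough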;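 also: 0% = enzyme with substrate and 100% = substrate without enzyme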
#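 Assay system: purified human Csn5 enzyme expressed in HEK293T cells; measure: % inhibition; also added: SCFSkp2-Nedd8OG substrate at 10 nM final; technique: fluorescence polarization; times: reaction 90 min, room temperature; medium: Tris buffer pH 7.5, NaCl, DTT, Tween-20, trehalose, ovalbumin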
# TPT1 inh confirm: Candida albicans TPT1 inhibitors, confirmation, biochemical, fluorescence polarization, triplicate; hit rate 74% among 2,400; inhibition, % at 5 µM; shares compounds with TPT1 inhibitor; recombinant caTPT1, RNase T1 coupled; AID 2149, 2009;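 active = inhibition above the primary screen limit, the mean inhibition of all tested compounds plus 3 SD, cut at about 25% in these data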
# RNase T1 inh: RNase T1 inhibitors, counter-screen for TPT1 inhibitor project, biochemical, fluorescence polarization; shares compounds with TPT1 inhibitor; inhibition, % at 5 µM; RNase T1 cleavage, 1536-well; hit rate 83% among 2,400;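 active = inhibition above the solvent-only control well mean plus 3 SD, limit set per screening run, cut at about 23% in these data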;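 also: plate controls were DMSO wells with enzyme for no effect and wells without RNase T1 for full effect; inhibitors block cleavage so intact labeled substrate keeps polarization high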
# Target sequence (P00651 whole entry, looked up): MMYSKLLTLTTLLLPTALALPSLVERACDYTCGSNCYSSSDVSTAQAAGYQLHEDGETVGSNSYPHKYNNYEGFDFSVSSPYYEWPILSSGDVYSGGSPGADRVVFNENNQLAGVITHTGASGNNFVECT
# * marks the source's active call; other numbers are inactive results; . = no result given.
SMILES,SENP1 FRET inh,HNF4A DNA FP,TPT1 inhibitor,ATG4B inhibitor,Rpn11 inh,CSN deneddyl inh,TPT1 inh confirm,RNase T1 inh
Cc1oc(=O)c(NC(=O)c2ccc(Cl)cc2)cc1C(=O)c1ccccc1,-1.5,2.2,-4.9,13.7,3.0,-0.7,.,.
CCOC(=O)Cc1cc(=O)n(-c2nc3ccccc3s2)[nH]1,-34.3,9.0,27.7*,25.9,24.5,12.7,13.9,24.4*
N=c1c(C(=O)NCc2ccco2)cc2c(=O)n3ccccc3nc2n1Cc1ccc(Cl)cc1,-19.7,0.3,20.6,-18.9,31.6,0.9,.,.
COc1ccc(C(=O)O)cc1S(=O)(=O)Nc1ccc2cn[nH]c2c1,-0.1,7.4,.,0.1,-1.5,-2.2,.,.
CC1CC2CCCC(O)=C2C(=O)O1 (stereo not given),2.0,-2.5,.,2.7,-3.1,2.0,.,.
CC(/C=C\c1ccccc1)=C/C(=O)O,-0.4,0.8,-2.9,-8.0,-5.0,-2.8,.,.
C=CCN1C=CC(=C/C=C(/C#N)C(=O)OCC)C=C1,-19.2,177.7,175.8*,-3.0,.,164.3,186.8*,173.3*
CC1(C(=O)NS(=O)(=O)c2ccccc2Cl)CCN1C(=O)CCc1cccs1 (stereo not given),0.6,0.7,.,.,-5.4,3.4,.,.
CCCCN1C(=O)c2cccc3cc(O)cc(c23)C1=O,-48.3,-5.7,37.3*,-8.1,-8.2,-3.1,42.0*,47.9*
O=C(CSc1nc(-c2ccccc2)nc2c1CCCC2)N1CCOCC1,2.9,-4.1,55.9*,-3.6,0.7,3.5,27.7*,29.5*
CNC(=O)c1ccc(Nc2nnc(-c3ccc(C)c(S(N)(=O)=O)c3)c3ccccc23)cc1,-5.0,-1.4,-1.1,-6.7,-17.1,1.7,.,.
CCCCN1C(=O)/C(=C/C=C2\N(C)c3ccccc3C2(C)C)SC1=S,.,.,196.0*,.,.,.,134.1*,123.8*
CCCC(C(=O)O)N1C(=O)/C(=C/c2cccn2C)SC1=S (stereo not given),-41.0,114.5,106.7*,10.6,.,88.7*,121.1*,127.3*
CCN(Cc1ccccc1)c1ccc(/C=C(\C#N)c2ccccn2)cc1,-25.6,24.7,67.4*,16.9,32.8,10.7,45.7*,49.9*
CCOC(=O)COc1ccc2c(c1)c(C(C)=O)c(C)n2-c1ccccc1,1.8,1.5,.,4.6,2.7,-0.5,.,.
CCN(CC)C(=O)c1ccc(/C=C/c2c[nH]c3ccccc23)[n+](C)c1,-16.1,125.7,102.6*,-8.9,.,125.3,109.8*,111.7*
CC(C)(C)c1ccc(S(=O)(=O)NCc2ccc(C(=O)N3CCCC3)cc2)cc1,0.2,0.4,-5.0,0.0,-1.9,0.8,.,.
N#C/C(=C/c1ccc(-c2ccccc2)o1)c1nc(-c2cccs2)cs1,-25.4,16.6,130.8*,-6.9,.,62.8,124.2*,113.6*
CCOC(=O)c1c(CSC(=N)N)n(-c2ccc(Br)cc2)c2cc(Br)c(OC(C)=O)cc12,2.7,1.7,.,14.4,6.1,-0.6,.,.
C=CCOc1ccc(Br)cc1/C=N/O,-0.2,4.0,-1.1,15.6,-4.7,-1.0,.,.
CC(C)C(C(=O)O)N1C(=O)/C(=C/C=C/c2ccco2)SC1=S (stereo not given),25.1,-24.2,82.7*,65.3*,.,60.7,88.0*,64.0*
COc1cccc(C(C(=O)NC2CCCC2)N2CCN(c3cc(C)ccc3C)CC2)c1OC (stereo not given),2.5,0.9,.,.,.,4.4,.,.
CN1CCS/C1=C/C=C1\SC(=S)N(CC(=O)O)C1=O,65.5*,170.9,168.8*,-18.9,.,-74.5,180.2*,166.8*
Nc1c(C(=O)N/N=C/c2cccnc2)oc2nc(-c3ccco3)cc(-c3ccco3)c12,-42.8,-43.9,44.4*,-7.2,-48.5,46.8,75.5*,80.5*
Cc1ccc(NC(=S)NC2CC3CCCC(C2)N3Cc2cccs2)cc1 (stereo not given),0.2,1.0,2.5,4.6,4.1,2.7,.,.
SMILES,SENP1 FRET inh,HNF4A DNA FP,TPT1 inhibitor,ATG4B inhibitor,Rpn11 inh,CSN deneddyl inh,TPT1 inh confirm,RNase T1 inh
COC(=O)c1cc(NC(=O)c2cccc(Cl)c2)c(=O)oc1/C=C/Nc1cc(C)cc(C)c1,.,.,194.0*,.,.,.,166.3*,155.4*
CCN(CC)c1nc(C)c(C(=S)Nc2cc([N+](=O)[O-])ccc2Cl)s1,-35.7,47.2*,28.3*,7.6,.,27.3,61.0*,73.2*
O=C(CCn1cnnn1)Nc1ccccc1,0.2,2.1,-2.3,1.1,-1.7,9.6,.,.
COc1cc(C(=C(CC(=O)O)C(=O)O)c2ccc3c(c2)OCO3)cc(OC)c1OC,0.6,1.5,.,3.1,-8.4,4.5,.,.
CC(C)C(C(=O)O)N1C(=O)/C(=C/c2cccn2C)SC1=S (stereo not given),-57.2,88.2*,106.0*,17.2,.,66.4*,125.4*,134.4*
CC(C)NC(=O)N(C)C[C@H]1OCc2cnnn2CCCC(=O)N([C@H](C)CO)C[C@H]1C,-2.9,1.1,.,.,-1.8,-0.9,.,.
CN(CCC#N)c1ccc(/C=C(\C#N)c2ccccn2)cc1,-27.4,1.1,24.7*,-11.3,12.1,-12.9,-66.5,-51.7
O=C(C[n+]1cccc2ccccc21)c1ccc(NC(=O)c2ccccc2)cc1,11.7,7.6,39.5*,13.2,.,1.2,28.0*,41.1*
CCCN(CC(=O)Nc1ccccc1OC)C(=O)CN1C(=O)NC(C)(C)C1=O,1.7,1.2,.,.,-1.1,-0.5,.,.
COc1ccc(NC(=O)N(C)C[C@H]2Oc3c(NC(=O)C4CCCCC4)cccc3C(=O)N([C@H](C)CO)C[C@@H]2C)cc1,2.3,-4.4,.,-5.3,3.0,-1.8,.,.
CCc1nc2c(OCC3COc4ccccc4O3)cccn2c1N(C)C(=O)c1cccc(OC)c1 (stereo not given),1.5,0.8,.,.,0.9,-3.2,.,.
CS(=O)(=O)c1ccccc1C(=O)Nc1ccc(S(=O)(=O)N2CCCC2)cc1,-1.4,6.9,.,-0.5,0.7,-2.3,.,.
Cc1c(N2C(=O)/C(=C\c3ccccc3O)SC2=S)c(=O)n(-c2ccccc2)n1C,3.5,-1.2,-0.2,-3.5,7.3,-0.6,.,.
N#C/C(=C/c1ccc(-c2ccc(S(N)(=O)=O)cc2)o1)c1nc2ccccc2s1,-29.3,107.3,73.4*,32.3,.,-95.5,40.8*,50.0*

# Screening results as filed in PubChem.
